For one test, the system named is MCF7. Put plainly: Antiproliferative activity against human MCF7 cells after 48 hrs by MTT assay. It counts as functional, cell-based. The note with it: MCF7, 48 h. The essentials:
(§1)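 Cells in log phase seeded at about 1.0 × 10^5 cells/mL in 96-well plates, left 12 h at 37 °C, 5% CO2. Compounds dissolved in DMSO, added at 2.5, 5, 10, 20 and 50 µM, 48 h exposure. Absorbance read at 570/630 nm dual wavelength. Survival expressed relative to negative control. IC50 by Bliss method (n = 5), tests done in triplicate.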
For orientation: Tetrazolium assays rely on reduction of a dye to a coloured formazan, in cell work by metabolically active cells.

In the next test the test system is A549. Put plainly: Antiproliferative activity against human A549 cells after 48 hrs by MTT assay. The test is classed as functional, cell-based. The settings on record: A549, 48 h. The method in brief: as §1
The subject of another test is HepG2. Put plainly: Antiproliferative activity against human HepG2 cells after 48 hrs by MTT assay. The settings on record: HepG2, 48 h. The test is classed as functional, cell-based. The method in brief:
as §1

A further test concerns HCT-116. Put plainly: Antiproliferative activity against human HCT116 cells after 48 hrs by MTT assay. It counts as functional, cell-based. The settings on record: HCT-116, 48 h. The essentials: as §1
Test [1] can be described thus: Antiproliferative activity against human NCI-460 cells after 48 hrs by MTT assay. It counts as functional, cell-based. The note with it: NCI-460, 48 h. The method in brief:
as §1

The species named for the next test is Homo sapiens. Briefly: Inhibition of HSP90/Cdc37 interaction assessed as reversal of drug resistance by measuring ratio of IC50 for human doxorubicin-resistant NCI-H460 cells to IC50 for human NCI-H460 cells. The method in brief: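 Resistance factor is the ratio of IC50 in NCI-H460/DOX cells to IC50 in parental NCI-H460 cells. […] Values are mean ± SD of five separate experiments. Doxorubicin serves as the positive control.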

The nature of test [2]: Inhibition of HSP90/Cdc37 interaction in human doxorubicin-resistant NCI-H460 cells assessed as reduction in cell proliferation after 48 hrs by MTT assay. The note with it: NCI-H460, 48 h. The method in brief:
as §1

Test [3] can be described thus: Inhibition of His-tagged full-length Hsp90 (unknown origin)/GST-tagged Cdc37M (unknown origin) interaction after 1 hr by HTRF assay. Also noted: species or system Homo sapiens. The essentials: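 TR-FRET in PBS containing 400 mM KF, pH 7.3. His-tagged full-length Hsp90 and GST-Cdc37M, each 250 nM final, incubated with compound for 1 h at 37 °C. Anti-GST-Cryptate and anti-6His-XL665 then added for a further 0.5 h at 37 °C. Excitation 320 nm, emission 665/620 nm, reported as ratio ×10,000. Negative and blank controls run in each assay.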

Some results are limits rather than exact numbers.

A word on the IC50: it is the point on the concentration scale where inhibition reaches its midpoint.

As to `CCOC(=O)[C@@]1(C)CC[C@]2(C)CC[C@]3(C)C(=CC(=O)[C@@H]4[C@@]5(C)CC[C@H](OC(=O)CCC(=O)Nc6nc7ccccc7s6)C(C)(C)[C@@H]5CC[C@]43C)[C@@H]2C1`, the IC50 in the test on MCF7 is 20.5 µM; in the test with A549, 18.8 µM; in the test with HepG2, 25.8 µM; in the test on HCT-116, 22.3 µM; in test [1], 16.4 µM; in test [2], 19.2 µM. In test [3], this compound registered an IC50 of 9.09 µM. In the test listed under Homo sapiens, the Ratio IC50 turned out to be 1.17.

For `CCOC(=O)[C@@]1(C)CC[C@]2(C)CC[C@]3(C)C(=CC(=O)[C@@H]4[C@@]5(C)CC[C@H](OC(=O)CCC(=O)Nc6nc7c(C)cccc7s6)C(C)(C)[C@@H]5CC[C@]43C)[C@@H]2C1`, the IC50 in the test on MCF7 was 26.5 µM; with A549 it was 22.8 µM; in the test on HepG2 it was 31.8 µM; in the test on HCT-116 it was 26.3 µM; in test [3] it was 21.9 µM.

As to `CC(=O)O[C@H]1CC[C@]2(C)[C@H]3C(=O)C=C4[C@@H]5C[C@@](C)(C(=O)Nc6nc7ccccc7s6)CC[C@]5(C)CC[C@@]4(C)[C@]3(C)CC[C@H]2C1(C)C`, the IC50 (in the test on MCF7; with A549; in the test on HepG2; with HCT-116; in test [3]) was above 100 µM throughout.

For `CCOC(=O)[C@@]1(C)CC[C@]2(C)CC[C@]3(C)C(=CC(=O)[C@@H]4[C@@]5(C)CC[C@H](OC(=O)CCC(=O)Nc6nc7c(Br)cccc7s6)C(C)(C)[C@@H]5CC[C@]43C)[C@@H]2C1`, the IC50 in the test on MCF7 worked out at 24.4 µM; in the test on A549, 20.7 µM; in the test with HepG2 it was 29.9 µM; in the test on HCT-116 it was 26.8 µM; in test [3], 15.3 µM.

As to `CC1(C)[C@@H](O)CC[C@]2(C)[C@H]3C(=O)C=C4[C@@H]5C[C@@](C)(C(=O)Nc6nc7ccccc7s6)CC[C@]5(C)CC[C@@]4(C)[C@]3(C)CC[C@@H]12`, the IC50 in the test on MCF7 stood at 71.4 µM; in the test with A549, 75.4 µM; in the test on HepG2, 88 µM; with HCT-116 it was 80.7 µM; in test [3], 89.5 µM.

On to `CC1(C)[C@@H](O)CC[C@]2(C)[C@H]3C(=O)C=C4[C@@H]5C[C@@](C)(C(=O)O)CC[C@]5(C)CC[C@@]4(C)[C@]3(C)CC[C@@H]12` [ENOXOLONE], for which the IC50 in the test with MCF7 stood at 74.8 µM; in the test on A549 it was 84.2 µM; with HepG2, 94.5 µM; with HCT-116 it was 91.2 µM; in test [3], 78.4 µM.

On to `COc1ccc2nc(NC(=O)[C@@]3(C)CC[C@]4(C)CC[C@]5(C)C(=CC(=O)[C@@H]6[C@@]7(C)CC[C@H](O)C(C)(C)[C@@H]7CC[C@]65C)[C@@H]4C3)sc2c1`, for which the IC50 was 52.7 µM in the test on MCF7; 51.1 µM in the test with A549; 60.1 µM with HepG2; 54.2 µM with HCT-116; 62.4 µM in test [3].

As for `CC1(C)[C@@H](O)CC[C@]2(C)[C@H]3C(=O)C=C4[C@@H]5C[C@@](C)(C(=O)Nc6nc7c(Cl)cccc7s6)CC[C@]5(C)CC[C@@]4(C)[C@]3(C)CC[C@@H]12`, the IC50 with MCF7 is 71.2 µM; in the test on A549, 75.4 µM; in the test on HepG2 it was 69.6 µM; in the test on HCT-116 it was above 100 µM; in test [3], 65.6 µM.

For the compound `CC1(C)[C@@H](O)CC[C@]2(C)[C@H]3C(=O)C=C4[C@@H]5C[C@@](C)(C(=O)Nc6nc7c(Br)cccc7s6)CC[C@]5(C)CC[C@@]4(C)[C@]3(C)CC[C@@H]12`, the IC50 (in the test with MCF7; with A549; in the test on HepG2; in the test with HCT-116; in test [3]) was above 100 µM each time.

As to `COc1cccc2c1C(=O)c1c(O)c3c(c(O)c1C2=O)C[C@@](O)(C(=O)CO)C[C@@H]3O[C@H]1C[C@H](N)[C@H](O)[C@H](C)O1` [DOXORUBICIN], the IC50 in test [1] was determined as 5.18 µM; in test [2] it was 38 µM. Besides, in the test filed under Homo sapiens, the Ratio IC50 was determined as 7.33.

In the case of `CCOC(=O)[C@@]1(C)CC[C@]2(C)CC[C@]3(C)C(=CC(=O)[C@@H]4[C@@]5(C)CC[C@H](OC(=O)CCC(=O)Nc6nc7c(OC)cccc7s6)C(C)(C)[C@@H]5CC[C@]43C)[C@@H]2C1`, the IC50 stood at 20.1 µM in the test on MCF7; 16.4 µM in the test on A549; 21.9 µM with HepG2; 23.1 µM with HCT-116; 10.4 µM in test [3].

Take `Cc1ccc2nc(NC(=O)[C@@]3(C)CC[C@]4(C)CC[C@]5(C)C(=CC(=O)[C@@H]6[C@@]7(C)CC[C@H](O)C(C)(C)[C@@H]7CC[C@]65C)[C@@H]4C3)sc2c1`: the IC50 came to 23.2 µM in the test on MCF7; 22.4 µM in the test on A549; 27.6 µM in the test with HepG2; 18.7 µM with HCT-116; 83.2 µM in test [3].

Turning to `CCOC(=O)[C@@]1(C)CC[C@]2(C)CC[C@]3(C)C(=CC(=O)[C@@H]4[C@@]5(C)CC[C@H](OC(=O)CCC(=O)Nc6nc7ccc(Br)cc7s6)C(C)(C)[C@@H]5CC[C@]43C)[C@@H]2C1`, the IC50 came to 16.1 µM with MCF7; 14.2 µM in the test with A549; 19 µM with HepG2; 15.9 µM in the test with HCT-116; 5.07 µM in test [3].

In the case of `CCOC(=O)[C@@]1(C)CC[C@]2(C)CC[C@]3(C)C(=CC(=O)[C@@H]4[C@@]5(C)CC[C@H](OC(=O)CCC(=O)Nc6nc7ccc(C)cc7s6)C(C)(C)[C@@H]5CC[C@]43C)[C@@H]2C1`, the IC50 in the test on MCF7 stood at 22.5 µM; in the test with A549 it was 19.1 µM; in the test on HepG2, 27.5 µM; in the test with HCT-116, 23.6 µM; in test [3], 14.9 µM.

For the compound `CC1(C)[C@@H](O)CC[C@]2(C)[C@H]3C(=O)C=C4[C@@H]5C[C@@](C)(C(=O)Nc6nc7c(F)cccc7s6)CC[C@]5(C)CC[C@@]4(C)[C@]3(C)CC[C@@H]12`, the IC50 was found to be 41.2 µM in the test with MCF7; 36.5 µM in the test with A549; 45.6 µM in the test with HepG2; 42.5 µM with HCT-116; 45.7 µM in test [3].

With `CC(=O)O[C@H]1CC[C@]2(C)[C@H]3C(=O)C=C4[C@@H]5C[C@@](C)(C(=O)Nc6nc7c(Br)cccc7s6)CC[C@]5(C)CC[C@@]4(C)[C@]3(C)CC[C@H]2C1(C)C`, the IC50 (with MCF7; with A549; with HepG2; in the test with HCT-116; in test [3]) was above 100 µM in each case.

Consider `COc1ccc2nc(NC(=O)[C@@]3(C)CC[C@]4(C)CC[C@]5(C)C(=CC(=O)[C@@H]6[C@@]7(C)CC[C@H](OC(C)=O)C(C)(C)[C@@H]7CC[C@]65C)[C@@H]4C3)sc2c1`, for which the IC50 in the test on MCF7 was 81.2 µM; with A549, 75.5 µM; in the test on HepG2, 85.6 µM; with HCT-116, above 100 µM; in test [3], 90.1 µM.

With `CC(=O)O[C@H]1CC[C@]2(C)[C@H]3C(=O)C=C4[C@@H]5C[C@@](C)(C(=O)Nc6nc7c(F)cccc7s6)CC[C@]5(C)CC[C@@]4(C)[C@]3(C)CC[C@H]2C1(C)C`, the IC50 (in the test with MCF7; in the test with A549; with HepG2; in the test with HCT-116; in test [3]) was above 100 µM throughout.

`CC(=O)O[C@H]1CC[C@]2(C)[C@H]3C(=O)C=C4[C@@H]5C[C@@](C)(C(=O)Nc6nc7ccc(C)cc7s6)CC[C@]5(C)CC[C@@]4(C)[C@]3(C)CC[C@H]2C1(C)C`: the IC50 (in the test with MCF7; with A549; with HepG2; in the test on HCT-116; in test [3]) was above 100 µM each time.

For the compound `CC1(C)[C@@H](O)CC[C@]2(C)[C@H]3C(=O)C=C4[C@@H]5C[C@@](C)(C(=O)Nc6nc7ccc(F)cc7s6)CC[C@]5(C)CC[C@@]4(C)[C@]3(C)CC[C@@H]12`, the IC50 in the test with MCF7 is 31.1 µM; in the test with A549, 32.2 µM; in the test on HepG2, 36.4 µM; in the test with HCT-116, 31.5 µM; in test [3], 32.3 µM.

Regarding `CCOC(=O)[C@@]1(C)CC[C@]2(C)CC[C@]3(C)C(=CC(=O)[C@@H]4[C@@]5(C)CC[C@H](OC(=O)CCC(=O)Nc6nc7ccc(OC)cc7s6)C(C)(C)[C@@H]5CC[C@]43C)[C@@H]2C1`, the IC50 was determined as 18.5 µM with MCF7; 15.5 µM with A549; 20.4 µM with HepG2; 21.3 µM in the test with HCT-116; 8.24 µM in test [3].

On to `CC(=O)O[C@H]1CC[C@]2(C)[C@H]3C(=O)C=C4[C@@H]5C[C@@](C)(C(=O)Nc6nc7ccc(Br)cc7s6)CC[C@]5(C)CC[C@@]4(C)[C@]3(C)CC[C@H]2C1(C)C`, for which the IC50 came to 78.1 µM with MCF7; 69.7 µM with A549; 86 µM in the test on HepG2; 76.8 µM in the test on HCT-116; 81.9 µM in test [3].

These data come from ChEMBL document CHEMBL4219101, “Discovery of 18β-glycyrrhetinic acid conjugated aminobenzothiazole derivatives as Hsp90-Cdc37 interaction disruptors that inhibit cell migration and reverse drug resistance” (Bioorg Med Chem, 2018).
